# Results: ChEMBL document CHEMBL1144242, “Synthesis and antituberculosis activity of 5-methyl/trifluoromethoxy-1H-indole-2,3-dione 3-thiosemicarbazone derivatives” (Bioorg Med Chem, 2008)
# System: Mycobacterium tuberculosis
# Assay: Antitubercular activity against Mycobacterium tuberculosis H37Rv after 4 days by microplate alamar blue assay
# Format: functional
# Details: 96 h
# How it was run: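 M. tuberculosis H37Rv (ATCC 27294) in BACTEC 12B medium by MABA; 10 twofold dilutions, usually 100 to 0.19 µg/mL; final titer as printed; 37 °C, Alamar Blue added from day 4 once control wells turned pink, read 24 h later (ex 530/em 590 nm). MIC: lowest concentration giving 90% fluorescence reduction vs controls, taken as IC90 from dose-response curve fit.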
row,Structure (SMILES),IC90 [µg/mL]
1,CN1C(=O)/C(=N\NC(=S)Nc2ccccc2)c2cc(OC(F)(F)F)ccc21,> 100
2,Cc1ccc(NC(=S)N/N=C2\C(=O)Nc3ccc(C)cc32)cc1,> 100
3,C=CCNC(=S)N/N=C1\C(=O)N(C)c2ccc(C)cc21,> 100
4,CNC(=S)N/N=C1\C(=O)N(C)c2ccc(C)cc21,> 100
5,O=C1/C(=N\NC(=S)Nc2ccc(Br)cc2)c2cc(OC(F)(F)F)ccc2N1CN1CCOCC1,3.03
6,O=C1/C(=N\NC(=S)Nc2ccc([N+](=O)[O-])cc2)c2cc(OC(F)(F)F)ccc2N1CN1CCOCC1,> 100
7,CNC(=S)N/N=C1\C(=O)Nc2ccc(C)cc21,> 100
8,Cc1ccc2c(c1)/C(=N/NC(=S)Nc1ccc(Cl)cc1)C(=O)N2C,> 100
9,CNC(=S)N/N=C1\C(=O)N(CN2CCOCC2)c2ccc(OC(F)(F)F)cc21,> 100
10,CCNC(=S)N/N=C1\C(=O)N(CN2CCOCC2)c2ccc(OC(F)(F)F)cc21,> 100
11,Cc1ccc2c(c1)/C(=N/NC(=S)NCc1ccccc1)C(=O)N2C,> 100
12,Cc1ccc2c(c1)/C(=N/NC(=S)Nc1ccc(F)cc1)C(=O)N2C,> 100
13,CN1C(=O)/C(=N\NC(=S)Nc2ccc(Cl)cc2)c2cc(OC(F)(F)F)ccc21,> 100
14,Cc1ccc(NC(=S)N/N=C2\C(=O)N(CN3CCOCC3)c3ccc(OC(F)(F)F)cc32)cc1,> 100
15,CN1C(=O)/C(=N\NC(=S)Nc2ccc(Br)cc2)c2cc(OC(F)(F)F)ccc21,> 100
16,Cc1ccc2c(c1)/C(=N/NC(=S)Nc1ccccc1)C(=O)N2C,> 100
17,Cc1ccc(NC(=S)N/N=C2\C(=O)N(C)c3ccc(C)cc32)cc1,> 100
18,CN1C(=O)/C(=N\NC(=S)Nc2ccc(F)cc2)c2cc(OC(F)(F)F)ccc21,> 100
19,O=C1/C(=N\NC(=S)NC2CCCCC2)c2cc(OC(F)(F)F)ccc2N1CN1CCOCC1,5.69
20,O=C1/C(=N\NC(=S)NCc2ccccc2)c2cc(OC(F)(F)F)ccc2N1CN1CCOCC1,> 100
21,O=C1/C(=N\NC(=S)Nc2ccccc2)c2cc(OC(F)(F)F)ccc2N1CN1CCOCC1,> 100
22,CCCCNC(=S)N/N=C1\C(=O)N(CN2CCOCC2)c2ccc(OC(F)(F)F)cc21,> 100

row,Structure (SMILES),IC90 [µg/mL]
1,Cc1ccc2c(c1)/C(=N/NC(=S)Nc1ccc(Br)cc1)C(=O)N2,> 100
2,Cc1ccc2c(c1)/C(=N/NC(=S)NC1CCCCC1)C(=O)N2C,> 100
3,C=CCNC(=S)N/N=C1\C(=O)N(C)c2ccc(OC(F)(F)F)cc21,> 100
4,CCCCNC(=S)N/N=C1\C(=O)N(C)c2ccc(OC(F)(F)F)cc21,> 100
5,Cc1ccc2c(c1)/C(=N/NC(=S)Nc1ccccc1Br)C(=O)N2C,> 100
6,Cc1ccc2c(c1)/C(=N/NC(=S)Nc1ccc([N+](=O)[O-])cc1)C(=O)N2C,> 100
7,CNC(=S)N/N=C1\C(=O)N(C)c2ccc(OC(F)(F)F)cc21,> 100
8,CN1C(=O)/C(=N\NC(=S)NC2CCCCC2)c2cc(OC(F)(F)F)ccc21,> 100
9,CN1C(=O)/C(=N\NC(=S)NCc2ccccc2)c2cc(OC(F)(F)F)ccc21,> 100
10,O=C1Nc2ccc(OC(F)(F)F)cc2/C1=N/NC(=S)Nc1ccccc1,> 100
11,Cc1ccc(NC(=S)N/N=C2\C(=O)Nc3ccc(OC(F)(F)F)cc32)cc1,> 100
12,O=C1Nc2ccc(OC(F)(F)F)cc2/C1=N/NC(=S)Nc1ccc(F)cc1,1.55
13,Cc1ccc2c(c1)/C(=N/NC(=S)Nc1cccc(Br)c1)C(=O)N2,1.49
14,O=C1Nc2ccc(OC(F)(F)F)cc2/C1=N/NC(=S)NCc1ccccc1,> 100
15,CCCCNC(=S)N/N=C1\C(=O)N(C)c2ccc(C)cc21,> 100
16,Cc1ccc2c(c1)/C(=N/NC(=S)NCc1ccccc1)C(=O)N2,> 100
17,CNC(=S)N/N=C1\C(=O)Nc2ccc(OC(F)(F)F)cc21,> 100
18,C=CCNC(=S)N/N=C1\C(=O)Nc2ccc(OC(F)(F)F)cc21,> 100
19,O=C1Nc2ccc(OC(F)(F)F)cc2/C1=N/NC(=S)Nc1ccc(Br)cc1,1.53
20,CCNC(=S)N/N=C1\C(=O)N(C)c2ccc(C)cc21,> 100
21,C=CCNC(=S)N/N=C1\C(=O)Nc2ccc(C)cc21,> 100
22,O=C1Nc2ccc(OC(F)(F)F)cc2/C1=N/NC(=S)Nc1ccc(Cl)cc1,1.52

row,Structure (SMILES),IC90 [µg/mL]
1,Cc1ccc(NC(=S)N/N=C2\C(=O)N(C)c3ccc(OC(F)(F)F)cc32)cc1,> 100
2,O=C1Nc2ccc(OC(F)(F)F)cc2/C1=N/NC(=S)NC1CCCCC1,> 100
3,CCCCNC(=S)N/N=C1\C(=O)Nc2ccc(C)cc21,0.911
4,Cc1ccc2c(c1)/C(=N/NC(=S)Nc1ccc(F)cc1)C(=O)N2,1.59
5,Cc1ccc2c(c1)/C(=N/NC(=S)Nc1ccccc1)C(=O)N2,1.43
6,CCNC(=S)N/N=C1\C(=O)N(C)c2ccc(OC(F)(F)F)cc21,> 100
7,CCNC(=S)N/N=C1\C(=O)Nc2ccc(C)cc21,> 100
8,O=C1/C(=N\NC(=S)Nc2ccc(Cl)cc2)c2cc(OC(F)(F)F)ccc2N1CN1CCOCC1,3.04
9,Cc1ccc2c(c1)/C(=N/NC(=S)NC1CCCCC1)C(=O)N2,0.795
10,Cc1ccc2c(c1)/C(=N/NC(=S)Nc1ccc(Br)cc1)C(=O)N2C,> 100
11,CN1C(=O)/C(=N\NC(=S)Nc2ccc([N+](=O)[O-])cc2)c2cc(OC(F)(F)F)ccc21,> 100
12,Cc1ccc2c(c1)/C(=N/NC(=S)Nc1ccc(Cl)cc1)C(=O)N2,3.57
13,COc1ccc(NC(=S)N/N=C2\C(=O)N(CN3CCOCC3)c3ccc(OC(F)(F)F)cc32)cc1,> 100
14,C=CCNC(=S)N/N=C1\C(=O)N(CN2CCOCC2)c2ccc(OC(F)(F)F)cc21,> 100
15,O=C1/C(=N\NC(=S)Nc2ccc(F)cc2)c2cc(OC(F)(F)F)ccc2N1CN1CCOCC1,3.06
16,Cc1ccc2c(c1)/C(=N/NC(=S)Nc1cccc(Br)c1)C(=O)N2C,> 100
17,COc1ccc(NC(=S)N/N=C2\C(=O)Nc3ccc(OC(F)(F)F)cc32)cc1,> 100
18,CCCCNC(=S)N/N=C1\C(=O)Nc2ccc(OC(F)(F)F)cc21,> 100
19,CCNC(=S)N/N=C1\C(=O)Nc2ccc(OC(F)(F)F)cc21,> 100
20,Cc1ccc2c(c1)/C(=N/NC(=S)Nc1ccccc1Br)C(=O)N2,> 100
21,Cc1ccc2c(c1)/C(=N/NC(=S)Nc1ccc([N+](=O)[O-])cc1)C(=O)N2,> 100
22,O=C1Nc2ccc(OC(F)(F)F)cc2/C1=N/NC(=S)Nc1ccc([N+](=O)[O-])cc1,> 100

# System: not listed separately
# Assay: Selectivity index, ratio of IC50 for african green monkey Vero cells to IC90 for Mycobacterium tuberculosis H37Rv
# Format: toxicity, cell-based
# Details: read-out: Selectivity Index
# How it was run: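 SI = VERO cell IC50 / M. tuberculosis H37Rv MIC. VERO cells exposed 72 h at concentrations up to 10x the H37Rv MIC; viability by MTT (CellTiter 96); IC50 from dose-response curve fit. MIC from MABA against H37Rv in BACTEC 12B medium, 37 °C, 90% fluorescence reduction defining IC90.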
row,Structure (SMILES),selectivity ratio
1,O=C1/C(=N\NC(=S)Nc2ccc(Br)cc2)c2cc(OC(F)(F)F)ccc2N1CN1CCOCC1,2.46
2,O=C1/C(=N\NC(=S)NC2CCCCC2)c2cc(OC(F)(F)F)ccc2N1CN1CCOCC1,4.12
3,O=C1Nc2ccc(OC(F)(F)F)cc2/C1=N/NC(=S)Nc1ccc(F)cc1,1.64
4,Cc1ccc2c(c1)/C(=N/NC(=S)Nc1cccc(Br)c1)C(=O)N2,0.473
5,O=C1Nc2ccc(OC(F)(F)F)cc2/C1=N/NC(=S)Nc1ccc(Br)cc1,3.77
6,O=C1Nc2ccc(OC(F)(F)F)cc2/C1=N/NC(=S)Nc1ccc(Cl)cc1,4.2
7,CCCCNC(=S)N/N=C1\C(=O)Nc2ccc(C)cc21,4.82
8,Cc1ccc2c(c1)/C(=N/NC(=S)Nc1ccc(F)cc1)C(=O)N2,< 0.123
9,Cc1ccc2c(c1)/C(=N/NC(=S)Nc1ccccc1)C(=O)N2,0.742
10,O=C1/C(=N\NC(=S)Nc2ccc(Cl)cc2)c2cc(OC(F)(F)F)ccc2N1CN1CCOCC1,3.19
11,Cc1ccc2c(c1)/C(=N/NC(=S)NC1CCCCC1)C(=O)N2,1.98
12,Cc1ccc2c(c1)/C(=N/NC(=S)Nc1ccc(Cl)cc1)C(=O)N2,3.46
13,O=C1/C(=N\NC(=S)Nc2ccc(F)cc2)c2cc(OC(F)(F)F)ccc2N1CN1CCOCC1,0.784
14,CO[C@H]1/C=C/O[C@@]2(C)Oc3c(C)c(O)c4c(O)c(c(/C=N/N5CCN(C)CC5)c(O)c4c3C2=O)NC(=O)/C(C)=C\C=C\[C@H](C)[C@H](O)[C@@H](C)[C@@H](O)[C@@H](C)[C@H](OC(C)=O)[C@@H]1C [RIFAMPIN],> 800
